Source: ChEMBL document CHEMBL4257467, “Synthesis and pharmaceutical characterization of site specific mycophenolic acid-modified Xenopus glucagon-like peptide-1 analogs” (Medchemcomm, 2018)
pEC50: −log10 of the molar value. Activity calls are given as the source filed them. *1 amine or outer side, *2 acyl side, *3 side chain or, on linkers, in order; H or OH if unused. Where a SMILES comes first, the peptide text is derived from it. Side-chain parts run from the residue outwards. The star is where a group is joined. Mycophenolyl = COc1c(C)c2c(c(O)c1C/C=C(\C)CCC(=O)*)C(=O)OC2; γGlu = O=C(O)[C@H](CCC(=O)[*:2])N[*:1]; 12Ado = NCCCCCCCCCCCC(=O)O

How the values were obtained:
Mus musculus [1] = assay: Hypoglycemic activity in non-fasting C57BL/6J m+/+ Lepr db mouse assessed as reduction in blood glucose AUC (0 to 48 hrs) at 25 to 100 nmol/kg, ip by glucometric method; type: functional, organism-based
Method in brief: (§1)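 Non-fasting male db/db mice (30–40 g, 9 weeks, n = 6) with free food and water. Single ip dose at 0 h: liraglutide 25 nmol kg−1, test peptides 25 or 100 nmol kg−1, or saline. Blood glucose by glucometer at 0, 2, 4, 6, 12, 24, 48 h. Rebound time to >15 mmol L−1 and AUC0–48h derived; means ± SD.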

[2] = molecular target: Glucagon-like peptide 1 receptor (Homo sapiens, UniProt P43220); assay: Agonist activity at human GLP1 receptor expressed in HEK293 cells assessed as increase in cAMP level after 30 mins by HTRF method; type: functional, cell-based
Method in brief: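 HEK293 cells stably expressing human GLP-1 receptor, thawed, suspended in DMEM with 20 mM HEPES, 2 mM L-Glu, 0.5% FBS, 1% pen-strep. Compounds dissolved in DMSO, diluted in assay buffer to 1 × 10−13–1 × 10−6 M final, 30 min at 37 °C in 5% CO2. cAMP read by HTRF. EC50 as means ± SD of three individual experiments, n = 3.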

Albumin = Albumin (Homo sapiens, UniProt P02768); assay: Binding affinity to human serum albumin after 60 mins by ultrafiltration-based HPLC analysis; type: ADME; details: human serum albumin, read-out: PB (converted)
Method in brief: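 Peptide in PBS pH 7.4 (100 μg ml−1) mixed with HSA (10 mg ml−1 in PBS), incubated 60 min at 37 °C. Ultrafiltration through 30 kDa cutoff filter, 30 min at 3500 rpm. Free compound in filtrate by HPLC. Membrane adsorption checked (<4%). Repeated three times.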

Mus musculus [3] = assay: Antidiabetic activity in C57BL/6J m+/+ Lepr db mouse assessed as plasma insulin level at 25 nmol/kg, ip pretreated for 30 mins followed by glucose challenge and measured after 15 mins by ELISA; type: functional
Method in brief: (§2)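 Male db/db mice (30–40 g, 9 weeks, n = 6) fasted 18 h. Saline or peptide 25 nmol kg−1 ip at −30 min, ip glucose 1 g kg−1 at 0 min. Tail-vein glucose by glucometer at −30, 0, 10, 15, 30, 45, 60, 120 min. Plasma insulin by mouse insulin ELISA. AUC0–120min for glucose and insulin calculated; means ± SD.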

Mus musculus [4] = assay: Antidiabetic activity in C57BL/6J m+/+ Lepr db mouse assessed as increase in plasma insulin AUC (0 to 120 mins) at 25 nmol/kg, ip pretreated for 30 mins followed by glucose challenge by ELISA; type: functional, organism-based; method in brief: as §2
Mus musculus [5] = assay: Hypoglycemic activity in C57BL/6J m+/+ Lepr db mouse assessed as blood glucose level at 25 nmol/kg, ip pretreated for 30 mins followed by glucose challenge and measured after 15 mins by IPGTT; type: functional; method in brief: as §2
Mus musculus [6] = assay: Hypoglycemic activity in non-fasting C57BL/6J m+/+ Lepr db mouse assessed as rebound time from the lowest glucose level (12 mmol/L) to diabetic glucose level (>15 mmol/L) at 25 nmol/kg, ip by glucometric method; type: functional; method in brief: as §1
Mus musculus [7] = assay: Antidiabetic activity in Kunming mouse assessed as reduction in blood glucose level at 25 nmol/kg, ip pretreated for 30 mins followed by glucose-challenge and measured after 15 to 120 mins by IPGTT; type: functional, organism-based
Method in brief: (§3)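 Male Kunming mice (20–25 g, n = 6) fasted overnight. Peptide or saline 25 nmol kg−1 ip at −30 min, ip glucose 2 g kg−1 at 0 min. Tail-vein blood glucose by glucometer at −30, 0, 15, 30, 60 and 120 min. Glucose AUC0–120min calculated; means ± SD.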

Mus musculus [8] = assay: Antidiabetic activity in Kunming mouse assessed as reduction in blood glucose AUC at 25 nmol/kg, ip pretreated for 30 mins followed by glucose-challenge and measured after 15 to 120 mins by IPGTT; type: functional, organism-based; method in brief: as §3
Mus musculus [9] = assay: Hypoglycemic activity in non-fasting C57BL/6J m+/+ Lepr db mouse assessed as rebound time from the lowest glucose level (12 mmol/L) to diabetic glucose level (>15 mmol/L) at 100 nmol/kg, ip by glucometric method; type: functional; method in brief: as §1
[10] = Half life in Sprague-Dawley rat plasma at 0.5 mL by LC-MS/MS analysis; type: ADME, cell-free; details: Sprague-Dawley
Method in brief: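 Plasma from male Sprague-Dawley rats (200–250 g). Peptide in PBS pH 7.4 added to initial 1000 ng ml−1 and incubated at 37 °C for 48 h. Samples at 2, 4, 8, 12, 24, 36, 48 h precipitated with acetonitrile containing 2% formic acid, centrifuged, analysed by LC-MS/MS in MRM mode. Degradation curves in triplicate.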

Mus musculus [11] = assay: Antidiabetic activity in C57BL/6J m+/+ Lepr db mouse assessed as reduction in body weight gain at 50 nmol/kg, ip administered once daily for 5 weeks measured every 4 days during compound dosing relative to control; type: functional; parameters: scale not given: the % may be the effect or the level left
Mus musculus [12] = assay: Antidiabetic activity in C57BL/6J m+/+ Lepr db mouse assessed as non-fasting blood glucose levels at 50 nmol/kg, ip administered once daily for 5 weeks measured every 4 days during compound dosing; type: functional
Mus musculus [13] = assay: Hypoglycemic activity in C57BL/6J m+/+ Lepr db mouse assessed as blood glucose AUC (0 to 120 mins) at 25 nmol/kg, ip pretreated for 30 mins followed by glucose challenge by IPGTT; type: functional, organism-based; method in brief: as §2
Mus musculus [14] = assay: Hepatotoxicity in C57BL/6J m+/+ Lepr db mouse assessed as serum ALT level at 50 nmol/kg, ip administered once daily for 5 weeks (reference value: 61.4 +/- 10 IU/L); type: toxicity, organism-based; details: in vivo, 840 h
Mus musculus [15] = assay: Antidiabetic activity in C57BL/6J m+/+ Lepr db mouse assessed as serum triglyceride level at 50 nmol/kg, ip administered once daily for 5 weeks (reference value: 2.3 +/- 0.3 mmol/L); type: functional
Mus musculus [16] = assay: Antidiabetic activity in C57BL/6J m+/+ Lepr db mouse assessed as reduction in blood glucose AUC (0 to 120 mins) at 50 nmol/kg, ip administered once daily for 5 weeks followed by glucose challenge by IPGTT; type: functional, organism-based
Mus musculus [17] = assay: Antidiabetic activity in C57BL/6J m+/+ Lepr db mouse assessed as serum total cholesterol level at 50 nmol/kg, ip administered once daily for 5 weeks (reference value: 6.5 +/- 0.4 mmol/L); type: functional
Mus musculus [18] = assay: Hepatotoxicity in C57BL/6J m+/+ Lepr db mouse assessed as serum AST level at 50 nmol/kg, ip administered once daily for 5 weeks (reference value: 75 +/- 7.4 IU/L); type: toxicity, organism-based; details: in vivo, 840 h
Mus musculus [19] = assay: Hypoglycemic activity in C57BL/6J m+/+ Lepr db mouse assessed as reduction in fasting blood glucose level at 25 nmol/kg, ip pretreated for 30 mins followed by glucose challenge at 6 hrs interval for 24 hrs and measured up to 3 hrs by OGTT; type: functional, organism-based
Method in brief: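 Male db/db mice (30–40 g, 9 weeks, n = 6) fasted 18 h, given saline or peptide 25 nmol kg−1 ip at −0.5 h. Oral glucose 1.5 g kg−1 at 0 h, repeated every 6 h (6, 12, 18 h) over 24 h. Blood glucose by glucometer at 0, 0.25, 0.5, 1, 2 and 3 h after each load.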

Mus musculus [20] = assay: Antidiabetic activity in C57BL/6J m+/+ Lepr db mouse assessed as change in blood glucose level at 50 nmol/kg, ip administered once daily for 5 weeks followed by glucose challenge measured after 15 to 120 mins by IPGTT; type: functional, organism-based
Mus musculus [21] = assay: Antidiabetic activity in C57BL/6J m+/+ Lepr db mouse assessed as reduction in glycated hemoglobin level at 50 nmol/kg, ip administered once daily for 5 weeks relative to control; type: functional; parameters: scale not given: the % may be the effect or the level left
Mus musculus [22] = assay: Antidiabetic activity in C57BL/6J m+/+ Lepr db mouse assessed as reduction in food intake at 50 nmol/kg, ip administered once daily for 5 weeks measured every 4 days during compound dosing; type: functional, organism-based
Mus musculus [23] = assay: Antidiabetic activity in C57BL/6J m+/+ Lepr db mouse assessed as increase in non-fasting plasma insulin levels at 50 nmol/kg, ip administered once daily for 5 weeks measured every 4 days during compound dosing; type: functional, organism-based
Mus musculus [24] = assay: Toxicity in C57BL/6J m+/+ Lepr db mouse assessed as HDL-cholesterol level at 50 nmol/kg, ip administered once daily for 5 weeks (reference value: 1.7 +/- 0.3 mmol/L); type: organism-based; details: in vivo, 840 h
Mus musculus [25] = assay: Antidiabetic activity in C57BL/6J m+/+ Lepr db mouse assessed as serum LDL-cholesterol level at 50 nmol/kg, ip administered once daily for 5 weeks (reference value: 2.2 +/- 0.3 mmol/L); type: functional

Chain of Glucagon-like peptide 1 receptor (P43220 whole entry): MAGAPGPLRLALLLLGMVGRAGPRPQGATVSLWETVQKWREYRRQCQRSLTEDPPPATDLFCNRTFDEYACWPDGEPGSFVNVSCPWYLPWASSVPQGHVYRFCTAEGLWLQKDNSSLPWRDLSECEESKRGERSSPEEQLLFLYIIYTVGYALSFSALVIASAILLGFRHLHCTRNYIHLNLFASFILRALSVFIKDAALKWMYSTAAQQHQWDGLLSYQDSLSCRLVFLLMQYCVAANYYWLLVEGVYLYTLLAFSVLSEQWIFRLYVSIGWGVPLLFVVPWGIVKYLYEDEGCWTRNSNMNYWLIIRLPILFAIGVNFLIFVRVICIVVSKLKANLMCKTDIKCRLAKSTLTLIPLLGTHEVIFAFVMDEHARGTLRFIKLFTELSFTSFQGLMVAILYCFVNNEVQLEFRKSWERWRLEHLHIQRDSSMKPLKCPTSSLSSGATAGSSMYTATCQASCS
Chain of Albumin (P02768 whole entry): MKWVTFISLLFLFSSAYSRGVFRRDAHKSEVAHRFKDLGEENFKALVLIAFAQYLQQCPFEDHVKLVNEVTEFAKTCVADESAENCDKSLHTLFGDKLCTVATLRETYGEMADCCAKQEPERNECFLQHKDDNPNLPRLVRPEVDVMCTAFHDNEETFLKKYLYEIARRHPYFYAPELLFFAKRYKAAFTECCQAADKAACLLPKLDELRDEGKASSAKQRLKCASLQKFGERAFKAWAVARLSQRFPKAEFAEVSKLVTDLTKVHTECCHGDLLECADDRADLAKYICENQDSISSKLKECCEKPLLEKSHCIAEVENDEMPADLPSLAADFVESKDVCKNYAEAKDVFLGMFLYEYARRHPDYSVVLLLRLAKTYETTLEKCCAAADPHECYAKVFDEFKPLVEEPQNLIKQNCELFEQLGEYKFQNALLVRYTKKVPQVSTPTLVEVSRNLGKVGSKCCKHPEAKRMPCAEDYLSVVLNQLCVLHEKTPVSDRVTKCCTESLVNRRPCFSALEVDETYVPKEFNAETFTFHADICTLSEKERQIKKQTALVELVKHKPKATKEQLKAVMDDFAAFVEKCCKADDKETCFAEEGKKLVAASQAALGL

Molecule | Activity (Mus musculus [1]) | pEC50 [2] | fraction unbound at 1 h (Albumin) | Activity (Mus musculus [3]) | Activity (Mus musculus [4]) | Activity (Mus musculus [5]) | Time (Mus musculus [6]) | Activity (Mus musculus [7]) | Activity (Mus musculus [8]) | Time (Mus musculus [9]) | half-life [10] | other results
CC[C@H](C)[C@H](NC(=O)[C@H](CC(C)C)NC(=O)[C@H](Cc1c[nH]c2ccccc12)NC(=O)[C@H](CCC(=O)O)NC(=O)[C@@H](NC(=O)[C@H](Cc1ccccc1)NC(=O)[C@H](CCC(=O)O)NC(=O)[C@H](CCCCNC(=O)CC[C@H](NC(=O)CCCCCCCCCCCNC(=O)CC/C(C)=C/Cc1c(O)c2c(c(C)c1OC)COC2=O)C(=O)O)NC(=O)[C@H](C)NC(=O)[C@H](C)NC(=O)[C@H](CCC(=O)O)NC(=O)[C@H](CCC(=O)O)NC(=O)[C@H](CCC(=O)O)NC(=O)[C@H](CC(C)C)NC(=O)[C@H](Cc1ccc(O)cc1)NC(=O)[C@H](CCC(=O)O)NC(=O)[C@@H](NC(=O)[C@@H](NC(=O)[C@H](CC(=O)O)NC(=O)[C@H](CC(N)=O)NC(=O)[C@@H](NC(=O)[C@H](Cc1ccc(O)cc1)NC(=O)[C@@H](NC(=O)CNC(=O)[C@H](CCC(=O)O)NC(=O)CNC(=O)[C@@H](N)Cc1cnc[nH]1)[C@@H](C)O)[C@@H](C)O)C(C)C)[C@@H](C)O)[C@@H](C)CC)C(=O)N[C@@H](CCCCN)C(=O)NCC(=O)N[C@@H](CCCCN)C(=O)N1CCC[C@H]1C(=O)N[C@@H](CO)C(=O)N[C@@H](CO)C(=O)NCC(=O)N[C@@H](C)C(=O)N1CCC[C@H]1C(=O)N1CCC[C@H]1C(=O)N1CCC[C@H]1C(=O)N[C@@H](CO)C(=O)O (H-HGEGTYTNDVTEYLEEEAAK([γGlu-12Ado-Mycophenolyl])EFIEWLIKGKPSSGAPPPS-OH) | Active | 8.28 | 0.152 | 16.5 mIU/L | Active | 1.24e+07 nmol/L | 18.9 h | Active | Active | 30.4 h | 34.2 h | –
SEMAGLUTIDE | – | – | – | 17.2 mIU/L | Active | 1.1e+07 nmol/L | – | Active | Active | – | – | –
H-HGEGTYTNDVTEYLEEEAAK([γGlu-12Ado-Mycophenolyl])EFIEWLIKGKPSSGAPPSKKKKKK-OH | Active | 8.51 | 0.146 | 18 mIU/L | Active | 1.07e+07 nmol/L | 23.8 h | Active | Active | 38.4 h | 39.8 h | Activity (Mus musculus [11]): 55%; Activity (Mus musculus [12]): 11.2 to 14.9 mmol/L; Activity (Mus musculus [13]): Active; Activity (Mus musculus [14]): 56.9 IU/L; Activity (Mus musculus [15]): 1.4 mmol/L; Activity (Mus musculus [16]): Active; Activity (Mus musculus [17]): 4.5 mmol/L; Activity (Mus musculus [18]): 62.4 IU/L; Activity (Mus musculus [19]): Active; Activity (Mus musculus [20]): Active; Activity (Mus musculus [21]): 6.7%; Activity (Mus musculus [22]): Active; Activity (Mus musculus [23]): Active; Activity (Mus musculus [24]): 1.6 mmol/L; Activity (Mus musculus [25]): 1.4 mmol/L
